For 14 compounds, Activity and inhibition results are on record in ChEMBL document CHEMBL4840361, “Phytochemical Profiling and Biological Testing of the Constituents of the Australian Plant Haemodorum brevisepalum” (2021).

One may read the inhibition as the percentage by which the read-out fell short of the control.

The source made the active and inactive calls. No cut-off for these calls is given here.

One test deals with Escherichia coli. Kind of test: Antibacterial activity against Escherichia coli ATCC 25922 assessed as bacterial growth inhibition at 32 ug/ml measured after 18 hrs by resazurine dye based assay. Type of test: functional, organism-based. The note with it: dose 32.0 µg/ml. In short, it runs like this: (§1)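 Screened through CO-ADD at 32 µg/mL against a panel of five bacteria and two fungi. Run in duplicate (n=2) on different plates. Activity was called when inhibition exceeded 80% with a Z-score above 2.5 in either replicate.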
In general terms: The colour change of resazurin is a common sign of viable cells or microbes.

In the next test the test system is Cryptococcus neoformans. Briefly: Antifungal activity against Cryptococcus neoformans var. grubii H99 ATCC 208821 assessed as fungal growth inhibition at 32 ug/ml measured after 3 days by resazurine dye based assay. The note with it: dose 32.0 µg/ml, time 3.0 day. Type of test: functional, organism-based. In short, it runs like this: as §1
For test [1], the system named is Haemonchus contortus. Briefly: Anthelmintic activity against third stage larvae of Haemonchus contortus assessed as inhibition of xL3 larval motility at 20 uM measured after 72 hrs. Type of test: functional, organism-based. In short, it runs like this:
(§2)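 Exsheathed third-stage larvae (xL3s) of Haemonchus contortus, screened at 20 µM in 96-well plates holding 300 xL3s per well; testing was done at the University of Melbourne.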

The subject of test [2] is Haemonchus contortus. Briefly: Anthelmintic activity against third stage larvae of Haemonchus contortus assessed as inhibition of larval development at 20 uM measured after 7 days by microscopic analysis. To be noted: time 7.0 day. Format: functional, organism-based. An outline of the steps: as §2
For a further test, the system named is Candida albicans. Kind of test: Antifungal activity against Candida albicans ATCC 90028 assessed as fungal growth inhibition at 32 ug/ml measured after 3 days by resazurine dye based assay relative to control. Format: functional. The note with it: ATCC 90028, 72 h, time 3 day. An outline of the steps: as §1
The subject of the next test is Staphylococcus aureus. Briefly: Antibacterial activity against Staphylococcus aureus MRSA ATCC 43300 assessed as bacterial growth inhibition at 32 ug/ml measured after 18 hrs by resazurine dye based assay relative to control. Type of test: functional. An outline of the steps:
as §1

For the compound `O=C1OCc2cc(O)c(O[C@@H]3O[C@H](CO)[C@@H](O)[C@H](O)[C@H]3O)c3c(-c4ccccc4)ccc1c23`, the result with Escherichia coli, with Cryptococcus neoformans, in the test on Haemonchus contortus [1] and with Haemonchus contortus [2] was inactive.
For `O=C1C(O)=Cc2cc(O[C@@H]3O[C@H](CO[C@@H]4O[C@H](CO)[C@@H](O)[C@H](O)[C@H]4O)[C@@H](O)[C@H](O)[C@H]3O)cc3c(-c4ccc(O)c(O)c4)ccc1c23`, the outcome in the test on Escherichia coli, in the test with Cryptococcus neoformans, in the test on Haemonchus contortus [1] and in the test with Haemonchus contortus [2] was inactive.
As to `O=C1C=Cc2cc(O)c(O[C@@H]3O[C@H](CO)[C@@H](O)[C@H](O)[C@H]3O)c3cc(-c4ccccc4O)cc1c23`, the outcome with Escherichia coli, with Cryptococcus neoformans, in the test on Haemonchus contortus [1] and in the test on Haemonchus contortus [2] was inactive. Besides, the inhibition at 32 µg/mL in the test on Candida albicans was 38.7%.
Take `CC(=O)OC[C@@H]1O[C@H](Oc2c(OC(C)=O)cc3c4c(ccc(-c5ccccc5)c24)C(=O)OC3)[C@@H](OC(C)=O)[C@H](OC(C)=O)[C@H]1OC(C)=O`: the result in the test with Escherichia coli and in the test on Cryptococcus neoformans was inactive.
Turning to `COc1cc2ccc(=O)c3cc(O[C@@H]4O[C@H](CO)[C@@H](O)[C@H](O)[C@H]4O)c4c5ccccc5oc1c4c23`, the result in the test with Escherichia coli and with Cryptococcus neoformans was inactive. Moreover, the inhibition at 32 µg/mL in the test on Staphylococcus aureus was determined as 8.1%.
In the case of `O=c1c(O[C@@H]2O[C@H](CO)[C@@H](O)[C@H](O)[C@H]2O)c(-c2ccc(O)c(O)c2)oc2cc(O)cc(O)c12`, the outcome in the test on Escherichia coli and in the test with Cryptococcus neoformans was inactive.
As for `COc1cc2ccc(=O)c3ccc4c5ccccc5oc1c4c23`, the result in the test on Escherichia coli and in the test with Cryptococcus neoformans was inactive. In addition, the inhibition at 32 µg/mL in the test with Staphylococcus aureus was determined as 58.4%.
As to `COC(=O)c1ccc(-c2ccccc2)c2c1C(=O)C=C(OC)C2=O`, the result with Escherichia coli and in the test with Cryptococcus neoformans was inactive.
With `O=C1C=Cc2cc(O[C@@H]3O[C@H](CO)[C@@H](O)[C@H](O)[C@H]3O)cc3c(-c4ccc(O)cc4)ccc1c23`, the result in the test with Escherichia coli, with Cryptococcus neoformans, in the test with Haemonchus contortus [1] and in the test on Haemonchus contortus [2] was inactive. The inhibition at 32 µg/mL in the test with Candida albicans was 29.6%.
Consider `O=c1c(O[C@@H]2O[C@H](CO[C@@H]3O[C@H](CO)[C@@H](O)[C@H](O)[C@H]3O)[C@@H](O)[C@H](O)[C@H]2O)c(-c2ccc(O)c(O)c2)oc2cc(O)cc(O)c12`, for which the outcome in the test with Escherichia coli and with Cryptococcus neoformans was inactive.
For the compound `COC1=Cc2cc(OC)c(O[C@@H]3O[C@H](CO)[C@@H](O)[C@H](O)[C@H]3O[C@@H]3O[C@H](COC(=O)/C=C/c4ccc(O)c(O)c4)[C@@H](O)[C@H](O)[C@H]3O)c3c(-c4ccccc4)ccc(c23)C1=O`, the result in the test on Escherichia coli, in the test on Cryptococcus neoformans, in the test on Haemonchus contortus [1] and with Haemonchus contortus [2] was inactive.
Consider `O=C1C(O)=Cc2ccc(O[C@@H]3O[C@H](CO)[C@@H](O)[C@H](O)[C@H]3O)c3cc(-c4ccccc4O)cc1c23`, for which the outcome in the test on Escherichia coli, in the test on Cryptococcus neoformans, in the test with Haemonchus contortus [1] and with Haemonchus contortus [2] was inactive.
For the compound `O=C1OC(O)c2cc(O)c(O[C@@H]3O[C@H](CO)[C@@H](O)[C@H](O)[C@H]3O)c3c(-c4ccccc4)ccc1c23` (mixture of isomers), the result in the test with Escherichia coli, with Cryptococcus neoformans, with Haemonchus contortus [1] and in the test on Haemonchus contortus [2] was inactive.
Consider `O=C1OC(C(=O)O)c2cc(O)c(O[C@H]3O[C@@H](CO)[C@H](O)[C@@H](O)[C@@H]3O)c3c(-c4ccccc4)ccc1c23` (mixture of isomers), for which the result with Escherichia coli and with Cryptococcus neoformans was inactive.
